Compounds with a hit are over-represented: about 3.9% of the library has one in this group of screens.
OX1R antag-1: human HCRTR1 antagonism; inhibition, % at 5 µM; AID 434989; CHO/OX1R cells, Fluo-8 calcium fluorescence, orexin A; 330,000 tested, 0.43% active;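 active = inhibition above its plate's threshold, mean inhibition of all tested compounds on the plate plus 3 SD, cut at about 37% in these data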
Target sequence (O43613 whole entry, looked up): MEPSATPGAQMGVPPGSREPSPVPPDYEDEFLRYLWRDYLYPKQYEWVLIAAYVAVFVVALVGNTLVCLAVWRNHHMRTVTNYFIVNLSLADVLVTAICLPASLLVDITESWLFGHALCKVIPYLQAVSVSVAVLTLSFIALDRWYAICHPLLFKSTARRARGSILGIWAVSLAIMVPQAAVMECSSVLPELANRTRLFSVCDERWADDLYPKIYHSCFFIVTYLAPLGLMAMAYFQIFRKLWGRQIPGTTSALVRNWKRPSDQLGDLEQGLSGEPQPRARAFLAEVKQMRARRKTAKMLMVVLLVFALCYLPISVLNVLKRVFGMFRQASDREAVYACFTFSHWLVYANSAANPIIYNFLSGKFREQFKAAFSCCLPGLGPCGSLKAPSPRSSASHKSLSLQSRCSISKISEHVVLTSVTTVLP
CHO parental Ca: counter-screen: ATP calcium response change in parental CHO cells. 330,000 tested, 0.63% active. parental CHO-K1, ATP-induced calcium, Fluo-8 fluorescence. AID 463079. inhibition, % at 5.6 µM;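 active = inhibition above that plate's mean sample inhibition plus 3 SD, cut at about 26% in these data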
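Test system: untransfected parental CHO cell line. Compound: one dose, 5.6 µM nominal. Detection: intracellular calcium via Fluo-8 no-wash fluorescent dye. Measure: % inhibition. Benchmarks: ATP-challenged DMSO wells low, unchallenged DMSO wells high.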
TAAR1 agonist: human TAAR1 agonism | CHO RD-HGA16 TAAR1, Fluo-8 calcium fluorescence; vehicle wells 0%, saturating PEA agonist 100% | AID 624467 | Q96RJ0 | activation, % at 3 µM | 360,000 tested, 0.99% active;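 active = activation above the mean activation of all test compounds in the run plus 3 SD, cut at about 38% in these data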
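Repeats: no replicates (n 1) | Material: CHO-derived RD-HGA16 cells with stable Gα16 and human TAAR1 | Technique: Kinetic Fluo-8 calcium fluorescence | Schedule: 17-24 h seeding, 75 min 37 °C dye, 30 min RT | Evaluation: % activation from peak over basal fluorescence ratio, DMSO-to-PEA scaled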
OX1R antag-2: OX1R (human) antagonism. inhibition, % at 6.6 µM. 330,000 tested, 1.8% active. OX1R-expressing cells, FRET antagonist read-out; in the data active = inhibition mostly above about 38%, no sharp cut-off; inactive = mostly below about 40%
TAAR1 antagonist: human TAAR1 antagonism. inhibition, % at 3 µM. Q96RJ0. AID 624466. 360,000 tested, 1.5% active. CHO RD-HGA16 TAAR1, Fluo-8 calcium fluorescence, antagonist;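 active = inhibition above a per-plate cutoff, the mean inhibition of test compounds on that plate plus 3 SD, cut at about 49% in these data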
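test system = CHO RD-HGA16 cells bearing hTAAR1 | replication = singlicate | controls = DMSO-only wells and EC80 β-PEA-stimulated wells | reagent = EC80 β-phenethylamine stimulus | read-out basis = percent inhibition of PEA-evoked calcium signal, max/basal emission ratio | schedule = seeding 17-24 h prior, 75-min 37 °C, 30-min RT dye loading | signal = kinetic Fluo-8 calcium fluorescence measurement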
OX1R HTRF conf: OX1R (human) antagonism, HTRF confirmed; shares compounds with OX1R antag-2; OX1R-expressing cells, HTRF antagonist assay; 1,800 tested, 49% active; AID 492964; inhibition, % at 6.6 µM; in the data active = inhibition above about 55%;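 note: CHO cells expressing OX1R stimulated with orexin A at about EC80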
CHO-K1 HTRF: signal in parental CHO-K1 cells, OX1R antagonist counter-screen; shares compounds with OX1R antag-2; HTRF counterscreen; inhibition, % at 6.6 µM; 1,800 tested, 48% active; AID 493232; in the data active = inhibition above about 17%
Numbers stand for hits; - = inactive; . = not tested or not shown.

SMILES	OX1R antag-1	CHO parental Ca	TAAR1 agonist	OX1R antag-2	TAAR1 antagonist	OX1R HTRF conf	CHO-K1 HTRF
Cc1c(NS(=O)(=O)c2ccc3c(c2)Cc2ccccc2-3)c(=O)n(-c2ccccc2)n1C	-	-	-	-	-	.	.
O=S(=O)(c1cccc2nsnc12)N1CCCCC1	-	-	-	-	-	.	.
CS(=O)(=O)Nc1ccc(C(=O)NCc2ccccn2)cc1	-	-	-	-	-	.	.
O=C1CN(S(=O)(=O)c2ccc([N+](=O)[O-])cc2)CC(=O)N1	-	-	-	77	-	-	66
Cn1cc(/C=N\O)nc2c(=O)n(-c3ccccc3)c(=O)nc1-2	-	-	-	78	-	68	89
CCOC(=O)C1=CN(Cc2ccco2)S(=O)(=O)N(C)C1c1ccc2ccccc2c1 (stereo unspecified)	-	-	-	-	-	.	.
O=C1c2cccc3cc([N+](=O)[O-])cc(c23)C(=O)N1/N=C/c1ccc(O)cc1O	-	-	-	181	-	74	108
O=C(NNC(=O)c1ccc([N+](=O)[O-])cc1Cl)c1ccncc1	-	-	-	103.2	-	-	43.8
Cn1c(O)c(N=NC(=O)CNC(=O)c2ccco2)c2ccccc21	-	-	-	79	-	-	48
COc1ccc(C(O)c2cnc(C)n2Cc2ccccc2)cc1 (stereo unspecified)	.	.	-	.	-	.	.
CCOc1ccc(N(CC(=O)NCCc2ccc(C)cc2)S(=O)(=O)c2c(C)noc2C)cc1	-	-	-	-	-	.	.
c1ccc2c(-c3nc4ncccc4o3)cccc2c1	-	-	-	90	-	89	-
O=[N+]([O-])c1c(NCCO)cc(N2CCN(Cc3ccc4c(c3)OCO4)CC2)c2nonc12	-	-	-	-	-	.	.
CC1CCCN(S(=O)(=O)c2ccc(C(=O)NC(C)c3ccccc3)cc2)C1 (stereo unspecified)	.	.	-	.	-	.	.
Cc1ccc(C(=O)Nc2ccc(N3CCCC3)cc2)c(C)c1	-	-	-	-	-	.	.
CCOC(=O)N1CCN(C2=C(NS(=O)(=O)c3ccc(NC(C)=O)cc3)C(=O)c3ccccc3C2=O)CC1	-	-	-	82.7	-	58.6	83.2
Cc1ccc(N=Nc2c(=O)[nH]n3c(C)cc(C)nc23)cc1	-	-	-	174	-	-	80
Cc1ccc(NC(=O)c2ccncc2)cc1[N+](=O)[O-]	-	-	-	105.0	-	-	32.1
CC(C)CNc1cccc2c1S(=O)(=O)N[C@@H](C)CO2	.	.	-	.	-	.	.
O=C(NCCc1ccccc1)[C@@H]1CC=C[C@@H]2CCN(Cc3ccc(Cl)c(Cl)c3)C(=O)[C@@H]21	-	-	-	81.9	-	65.8	-
COc1ccc(NC(=O)/C=C/c2c(Cl)nc3ccccn23)cc1	-	-	-	111	-	96	17
CCNC(=O)/C(=C/c1ccc2c(c1)OCO2)NC(=O)c1ccc(Br)cc1	-	-	-	-	-	.	.
COc1c(C)cc(C(=O)C2CCCN(C(=O)c3cccc(-n4cccn4)c3)C2)cc1C (stereo unspecified)	-	-	-	89	-	81	-
CCO/C(C)=N/n1c2nc3ccccc3nc2c2c(=O)n(C3CCCC3)c(C)nc21	-	-	-	99.5	-	-	36.5
CC(C)c1[nH]nc2c1C(c1cccc(C(F)(F)F)c1)NC2=O (stereo unspecified)	.	.	-	.	-	.	.
SMILES	OX1R antag-1	CHO parental Ca	TAAR1 agonist	OX1R antag-2	TAAR1 antagonist	OX1R HTRF conf	CHO-K1 HTRF
COc1cccc(CN2CCC2(C)C(=O)Nc2cccc(Oc3ccccc3)c2)c1F (stereo unspecified)	.	.	-	.	-	.	.
O=C(CNC(=O)c1ccc(Br)cc1)NCC(=O)OCC(=O)c1ccc([N+](=O)[O-])cc1	-	-	-	87	-	-	50
CCCCNC(=O)C1(C)CCCCN1Cc1ccc2ccccc2c1 (stereo unspecified)	.	.	-	.	-	.	.
Cc1c(Nc2ccc3nonc3c2[N+](=O)[O-])c(=O)n(-c2ccccc2)n1C	-	-	-	195	-	-	87
O=[N+]([O-])c1cnc(Nc2ccc(Cl)cn2)c([N+](=O)[O-])c1	-	-	-	97	-	-	45
CCN(CC)c1ccc(N=Nc2ncn[nH]2)cc1	-	-	-	139	-	-	56
O=[n+]1cc(-c2cc3ccccc3o2)n([O-])c2c1CCCC2	-	-	-	89.1	-	-	43.8

Screening results as filed in PubChem.
